We go through seven compounds from ChEMBL document CHEMBL1129484, “Selectively cytotoxic diterpenes from Euphorbia poisonii” (J Med Chem, 1996).

Structures are written as SMILES. Values after ≈ are worked out from the molar mass of the structure shown.

By LC50 is commonly meant the concentration that kills 50% of the test population. A low value points to a more lethal substance.

One data set relates to MIA PaCa-2. Briefly: Cytotoxicity on pancreatic carcinoma (PACA-2) cell line. Type of data set: functional. To be noted: Homo sapiens, read-out: ED50 (the source's name). The essentials: (§1)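 Human solid tumour cell line panel tested at the Purdue Cancer Center with a 7-day MTT viability assay under standard protocols. Cell lines were A-549 lung, MCF-7 breast, HT-29 colon, A-498 kidney, PC-3 prostate and PACA-2 pancreatic. Adriamycin served as positive control.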

The subject of a further data set is PC-3. As to the kind of experiment: Cytotoxicity on prostate adenocarcinoma (PC-3) cell line. The format is functional. Conditions: Homo sapiens, read-out: ED50 (the source's name). The procedure, abridged:
as §1

A further data set has as its system A549. As to the kind of experiment: Cytotoxicity on lung carcinoma (A-549) cell line. The format is functional. To be noted: Homo sapiens, read-out: ED50 (the source's name). The procedure, abridged:
as §1

Another data set deals with MCF7. Briefly: Cytotoxicity on breast carcinoma (MCF-7) cell line. The format is functional. To be noted: Homo sapiens, read-out: ED50 (the source's name). The essentials: as §1
For a further data set, the system named is HT-29. Briefly: Cytotoxicity on adenocarcinoma (HT-29 colon) cell line. Type of data set: functional. Conditions: Homo sapiens, read-out: ED50 (the source's name). The procedure, abridged: as §1
In another data set the test system is A498. As to the kind of experiment: Cytotoxicity on kidney carcinoma (A-498) cell line. The format is functional. To be noted: Homo sapiens, read-out: ED50 (the source's name). The essentials: as §1
Data set [1] in a line: Lethal concentration against Brine Shrimp. Conditions: artemia, in vivo. The format is organism-based. The essentials:
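Brine shrimp lethality test run by a standard protocol on partitioned fractions, pooled chromatographic fractions and isolated compounds. LC50 values were determined and expressed in µg/mL.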

`CC1=CC2[C@@]3(O)[C@H](C)C[C@]4(OC(=O)CCCCCCC[C@H]5C[C@@H]5C)[C@H]([C@@H]3C(C)=C(CO)C[C@]2(O)C1=O)C4(C)C` (some centres undefined): the results for the EC50 with MIA PaCa-2, in the data set with PC-3 and in the data set with A549 were 1.92 µg/mL (≈ 3.54 µM), 2.44 µg/mL (≈ 4.5 µM) and 2.85 µg/mL (≈ 5.25 µM), respectively.

In the case of `C=C(C)[C@]12C[C@@H](C)[C@@]34OC(Cc5ccccc5)(O[C@@H]1[C@@H]3C=C(COC(=O)Cc1ccc(O)c(OC)c1)C[C@]1(O)C(=O)C(C)=CC41)O2` (some centres undefined), the EC50 with MCF7 came out at 4.29 µg/mL (≈ 6.82 µM); in the data set with HT-29 it was 3 µg/mL (≈ 4.77 µM); in the data set with MIA PaCa-2 it was 2.44 µg/mL (≈ 3.88 µM); with PC-3, 2.9 µg/mL (≈ 4.61 µM); in the data set on A498, 1.08 µg/mL (≈ 1.72 µM); in the data set with A549 it was 1.12 µg/mL (≈ 1.78 µM). In data set [1], this compound returned a 50% lethal concentration (LC50) of 281 µg/mL (≈ 447 µM).

`CC(=O)OCC1=C[C@H]2[C@@H]3C(C)(C)[C@]3(OC(=O)Cc3ccccc3)C[C@@H](C)[C@]2(O)C2C=C(C)C(=O)[C@@]2(O)C1` (some centres undefined): the EC50 was determined as 41.3 µg/mL (≈ 81.1 µM) in the data set with MCF7; 29.5 µg/mL (≈ 57.9 µM) with HT-29; 26.9 µg/mL (≈ 52.9 µM) in the data set on MIA PaCa-2; 35.1 µg/mL (≈ 69 µM) in the data set on PC-3; 1.59 µg/mL (≈ 3.13 µM) in the data set on A498; 26.1 µg/mL (≈ 51.2 µM) with A549. The compound further had a median lethal concentration (LC50) in data set [1] of 12 µg/mL (≈ 23.7 µM).

In the case of `COc1cccc2c1C(=O)c1c(O)c3c(c(O)c1C2=O)C[C@@](O)(C(=O)CO)C[C@@H]3O[C@H]1C[C@H](N)[C@H](O)[C@H](C)O1` [DOXORUBICIN], the EC50 in the data set on MIA PaCa-2 was determined as 1.63 µg/mL (≈ 3 µM); in the data set on A498, 1.87 µg/mL (≈ 3.44 µM).

Take `C/C=C(/C)C(=O)O[C@@]12C[C@@H](C)[C@]3(O)C4C=C(C)C(=O)[C@@]4(O)CC(COC(C)=O)=C[C@H]3[C@@H]1C2(C)C` (some centres undefined): the EC50 was found to be 41.8 µg/mL (≈ 88.4 µM) in the data set on MCF7; 30.8 µg/mL (≈ 65.1 µM) in the data set on HT-29; 30.3 µg/mL (≈ 64.2 µM) with MIA PaCa-2; 27.7 µg/mL (≈ 58.6 µM) with PC-3; 2.18 µg/mL (≈ 4.61 µM) in the data set on A498; 18.9 µg/mL (≈ 40 µM) with A549. The LC50 in data set [1] came out at 191 µg/mL (≈ 404 µM).

`C/C=C(/C)C(=O)O[C@@]12C[C@@H](C)[C@]3(O)C4C=C(C)C(=O)[C@@]4(O)CC(CO)=C[C@H]3[C@@H]1C2(C)C` (some centres undefined): the EC50 was 69.9 µg/mL (≈ 162 µM) with MCF7; 26.5 µg/mL (≈ 61.6 µM) in the data set with HT-29; 37.2 µg/mL (≈ 86.5 µM) with MIA PaCa-2; 17.9 µg/mL (≈ 41.6 µM) with PC-3; 46 µg/mL (≈ 107 µM) with A498; 11.6 µg/mL (≈ 26.9 µM) in the data set with A549. For the same compound, the median lethal concentration (LC50) in data set [1] came to 115 µg/mL (≈ 266 µM).

For `C=C(C)[C@]12C[C@@H](C)[C@@]34OC(Cc5ccccc5)(O[C@@H]1C3C=C(CO)C[C@]1(O)C(=O)C(C)=CC41)O2` (some centres undefined), the EC50 in the data set with MCF7 was found to be 30.9 µg/mL (≈ 66.5 µM); in the data set with HT-29 it was 7.41 µg/mL (≈ 16 µM); in the data set with MIA PaCa-2 it was 3.55 µg/mL (≈ 7.64 µM); with PC-3, 4.56 µg/mL (≈ 9.82 µM); in the data set on A498, 1.97 µg/mL (≈ 4.24 µM); with A549, 5.41 µg/mL (≈ 11.6 µM).
